The list is not random: actives were taken first. Their share in the collection is about 3%.
5HT1E ag: 5-HT1E receptor agonists, primary screen, cell-based, HTS; CHO 5-HT1E Ga15 NFAT-bla reporter, FRET; 0% DMSO wells, 100% control agonist wells; 65,000 compounds, 0.69% hits; activation, % at 6 µM; 5-hydroxytryptamine receptor 1E (Homo sapiens), P28566;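 active means activation above a set limit, the screen-wide mean activation plus 3 SD, cut at about 8.5% in these data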
HTR1E antagonist: 5-HT1E receptor antagonists, primary screen, cell-based, HTS | AID 571, 2007 | inhibition, % at 6 µM | 65,000 compounds, 0.99% hits | CHO 5-HT1E Ga15 NFAT-bla reporter, FRET, antagonist | 5-hydroxytryptamine receptor 1E (Homo sapiens), P28566;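 active means inhibition above a set limit, the mean inhibition across every tested compound plus 3 SD, cut at about 29% in these data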;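 further: signal is the 460 over 535 nm emission ratio of beta-lactamase substrate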
S1P1 ag pot: S1P1 agonists and agonism potentiators, primary screen, cell-based, primary and confirmation screens, CRE-bla reporter | S1P1 CRE-bla cells, forskolin, beta-lactamase FRET, potentiator mode; S1P1 agonist co-added at EC20, 2 nM; 100% = saturating reference agonist, 0% = basal | AID 449, 2006 | activation, % at 9.5 µM | 56,000 compounds, 0.57% hits;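 active means activation above a cutoff set at the mean activation of all tested compounds plus 3 SD, cut at about 54% in these data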;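 further: forskolin at 4 µM as EC80 and the EC20 agonist is SEW2871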
S1P3 ag: human S1P3 receptor agonists, primary screen, cell-based, primary and confirmation, NFAT-BLA reporter. Sphingosine 1-phosphate receptor 3 (Homo sapiens), Q99500. S1P3 NFAT-BLA reporter cells, agonism, FRET ratio; relative to 1 µM S1P, basal subtracted. activation, % at 4.5 µM. 60,000 compounds, 0.1% hits. AID 373, 2006;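 active means activation above the screen-wide mean plus 3 SD, cut at about 4.5% in these data, passing the limit was not always enough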
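Material: Human S1P3 NFAT-BLA reporter CHO cells | Incubation: Overnight plating, 4 h compound 37 °C, 2 h substrate RT | Signal: FRET β-lactamase substrate fluorescence, excitation 405 nm, 460/535 nm emission ratio, background-subtracted | Compound: 4.5 µM final, single dose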
HTR1A agonist: human 5-HT1a receptor agonists, primary screen, cell-based, CHO, Ga15 NFAT-bla reporter | 5-hydroxytryptamine receptor 1A (Homo sapiens), P08908 | CHO 5-HT1a Ga15 NFAT-bla reporter, FRET ratio; 0% basal, 100% maximal reference agonist | activation, % at 10 µM | 65,000 compounds, 0.56% hits | AID 567, 2006;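 active means activation above the screen-wide mean activation plus 3 SD, cut at about 19% in these data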
Target sequence (P08908 whole entry, looked up): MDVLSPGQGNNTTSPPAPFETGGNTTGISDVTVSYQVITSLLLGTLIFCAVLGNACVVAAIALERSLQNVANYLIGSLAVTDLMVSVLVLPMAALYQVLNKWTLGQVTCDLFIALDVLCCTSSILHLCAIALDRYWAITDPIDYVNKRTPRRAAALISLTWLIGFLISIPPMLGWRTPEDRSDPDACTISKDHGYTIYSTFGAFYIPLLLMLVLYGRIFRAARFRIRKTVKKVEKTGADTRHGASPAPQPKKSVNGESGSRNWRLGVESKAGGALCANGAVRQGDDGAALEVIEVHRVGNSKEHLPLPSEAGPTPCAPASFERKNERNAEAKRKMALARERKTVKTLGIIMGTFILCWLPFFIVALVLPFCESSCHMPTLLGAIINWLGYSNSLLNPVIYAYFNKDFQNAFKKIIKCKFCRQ
5HT1a antag: human 5-HT1a receptor antagonists, primary screen, cell-based, CHO, Ga15 NFAT-bla reporter | 5-hydroxytryptamine receptor 1A (Homo sapiens), P08908 | CHO 5-HT1a Ga15 NFAT-bla reporter, antagonist mode | inhibition, % at 10 µM | 62,000 compounds, 0.68% hits | AID 612, 2007;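 active means inhibition above the mean of all tested compounds plus 3 SD, cut at about 43% in these data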;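 further: receptor stimulated by 5-CT agonist at 100 nM near EC80; beta-lactamase reporter measured by ratiometric fluorescence of a cleavable substrate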
Numbers stand for hits.

How did Clc1ccc(CCNc2ncnc3nc[nH]c23)cc1 do in these assays?
5HT1E ag: inactive; HTR1E antagonist: inactive; S1P1 ag pot: 85.1; S1P3 ag: inactive; HTR1A agonist: inactive; 5HT1a antag: inactive

What do the screens show for `COc1ccc(-c2cc(C(=O)NC3CCCC3)no2)cc1OC`?
5HT1E ag: inactive; HTR1E antagonist: inactive; S1P1 ag pot: 73.8; S1P3 ag: inactive; HTR1A agonist: inactive; 5HT1a antag: inactive

What do the screens show for `COc1cc2c(cc1OC)-c1cc(NC3CCCCCCC3)nc(=O)n1CC2`?
5HT1E ag: inactive; HTR1E antagonist: 52.0; S1P1 ag pot: inactive; S1P3 ag: inactive; HTR1A agonist: inactive; 5HT1a antag: inactive

How did CCOC(=O)Nc1ccc2c(c1)N(C(=O)CCN1CCOCC1)c1ccccc1S2 do in these assays?
5HT1E ag: inactive; HTR1E antagonist: inactive; S1P1 ag pot: inactive; S1P3 ag: inactive; HTR1A agonist: inactive; 5HT1a antag: inactive

Results for CC1Cc2cc(/C(O)=C3\C(=O)C(=O)N(CCN(C)C)C3c3ccccc3F)ccc2O1 (centres undefined) ?
5HT1E ag: inactive; HTR1E antagonist: inactive; S1P1 ag pot: inactive; S1P3 ag: inactive; HTR1A agonist: inactive; 5HT1a antag: inactive

Results for O=C(c1ccccc1)N1CCN(c2ccc(NCc3ccc4c(c3)OCO4)cc2)CC1 ?
5HT1E ag: inactive; HTR1E antagonist: inactive; S1P1 ag pot: inactive; S1P3 ag: inactive; HTR1A agonist: inactive; 5HT1a antag: inactive

How did CCOc1cc(C2c3c(oc4cc(C)c(Cl)cc4c3=O)C(=O)N2Cc2ccco2)ccc1O (centres undefined) do in these assays?
5HT1E ag: 9.8; HTR1E antagonist: inactive; S1P1 ag pot: inactive; S1P3 ag: inactive; HTR1A agonist: inactive; 5HT1a antag: inactive

What do the screens show for `c1cncc(Oc2cccc(Oc3cccnc3)c2)c1`?
5HT1E ag: inactive; HTR1E antagonist: inactive; S1P1 ag pot: inactive; S1P3 ag: inactive; HTR1A agonist: inactive

Results for CCn1c(=S)sc2c(=O)n(-c3ccccc3)c(SCC(=O)NCc3ccco3)nc21 ?
5HT1E ag: inactive; HTR1E antagonist: inactive; HTR1A agonist: inactive; 5HT1a antag: inactive

Results for O=C(Cn1c(NCCCO)nc2ccccc21)c1ccco1 ?
5HT1E ag: inactive; HTR1E antagonist: inactive; S1P1 ag pot: inactive; S1P3 ag: inactive; HTR1A agonist: inactive; 5HT1a antag: inactive

What do the screens show for `COC(=O)c1cc(Br)c(=O)n(CC(C)C)c1`?
5HT1E ag: 9.5; HTR1E antagonist: inactive; S1P1 ag pot: inactive; S1P3 ag: inactive; HTR1A agonist: inactive; 5HT1a antag: inactive

Results for COc1ccccc1NC(=O)Nc1nnc(C(C)C)s1 ?
5HT1E ag: inactive; HTR1E antagonist: 29.1; S1P1 ag pot: inactive; S1P3 ag: inactive; HTR1A agonist: inactive

Results for COc1cc(C)c(S(=O)(=O)N2CCOCC2)cc1C(C)C ?
5HT1E ag: inactive; HTR1E antagonist: inactive; S1P1 ag pot: inactive; S1P3 ag: inactive; HTR1A agonist: inactive; 5HT1a antag: inactive

What do the screens show for `COC(=O)c1[nH]c2cc(C)ccc2c1NC(=O)CN1CCCc2ccccc21`?
5HT1E ag: inactive; HTR1E antagonist: inactive; S1P1 ag pot: inactive; S1P3 ag: inactive; HTR1A agonist: 265; 5HT1a antag: inactive

How did O=C(CC1Oc2ccccc2NC1=O)NCc1ccccc1 (centres undefined) do in these assays?
5HT1E ag: inactive; HTR1E antagonist: inactive; S1P1 ag pot: inactive; S1P3 ag: inactive; HTR1A agonist: inactive; 5HT1a antag: inactive

Results for NC(=O)CN1CCN(c2ccccc2F)CC1 ?
5HT1E ag: inactive; HTR1E antagonist: inactive; S1P1 ag pot: inactive; S1P3 ag: inactive; HTR1A agonist: inactive; 5HT1a antag: inactive

Results for CC(C)C(=O)NC(c1ccco1)c1ccc2cccnc2c1O (centres undefined) ?
5HT1E ag: inactive; HTR1E antagonist: 30.1; S1P1 ag pot: inactive; S1P3 ag: inactive; HTR1A agonist: inactive; 5HT1a antag: inactive

Results for N=c1sc2ccccc2n1-c1ccccc1 ?
5HT1E ag: 24.6; HTR1E antagonist: inactive; HTR1A agonist: inactive; 5HT1a antag: inactive

How did Cc1cccn2c(=O)c3cc(C(=O)NC(C)c4ccccc4)c(=N)n(CCCn4ccnc4)c3nc12 (centres undefined) do in these assays?
5HT1E ag: inactive; HTR1E antagonist: inactive; S1P1 ag pot: inactive; S1P3 ag: 4.7; HTR1A agonist: inactive; 5HT1a antag: inactive

Results for Cc1cccc(OCC(=O)OCC(=O)c2c(N)n(C)c(=O)n(C)c2=O)c1 ?
5HT1E ag: inactive; HTR1E antagonist: inactive; S1P1 ag pot: inactive; S1P3 ag: inactive; HTR1A agonist: inactive; 5HT1a antag: inactive

How did C=CCS/C(=N\n1cnc2ccccc2c1=O)N1CCCCC1 do in these assays?
5HT1E ag: inactive; HTR1E antagonist: inactive; S1P1 ag pot: inactive; S1P3 ag: inactive; HTR1A agonist: 99.0; 5HT1a antag: inactive

How did COc1cccc(-c2cc(C(F)(F)F)nc(NCc3ccco3)n2)c1 do in these assays?
5HT1E ag: inactive; HTR1E antagonist: inactive; HTR1A agonist: inactive; 5HT1a antag: 47.1

Results for CCC(C)(C)n1nnnc1C(c1cccc(C#N)c1)N1CCN(c2cccc(C)c2C)CC1 (centres undefined) ?
5HT1E ag: 10.5; HTR1E antagonist: inactive; S1P1 ag pot: inactive; S1P3 ag: inactive; HTR1A agonist: inactive; 5HT1a antag: inactive

Results for O=C(Nc1ccc(N2CCN(C(=O)c3ccco3)CC2)c(Cl)c1)c1cccs1 ?
5HT1E ag: inactive; HTR1E antagonist: inactive; S1P3 ag: inactive; HTR1A agonist: inactive; 5HT1a antag: inactive

What do the screens show for `Cc1noc(C)c1COc1ccc(C(=O)OC(C)C(=O)Nc2ccc(N3CCOCC3)cc2)cc1` (centres undefined)?
5HT1E ag: 120; HTR1E antagonist: inactive; S1P1 ag pot: inactive; S1P3 ag: inactive; HTR1A agonist: inactive; 5HT1a antag: inactive
